Measured values: ChEMBL document CHEMBL1806425, “Design and synthesis of 4-amino-2-phenylquinazolines as novel topoisomerase I inhibitors with molecular modeling” (Bioorg Med Chem, 2011)
Values after ≈ are worked out from the molar mass of the structure shown. Active and inactive are the calls of the source. The calls are words filed in the database; no cut-off is given here.

Experiments:
HCT-15 = test: Cytotoxicity against human HCT15 cells by sulforhodamine B assay; assay type: functional, cell-based
SK-MEL-2 = test: Cytotoxicity against human SK-MEL-2 cells by sulforhodamine B assay; assay type: functional, cell-based
A549 = test: Cytotoxicity against human A549 cells by sulforhodamine B assay; assay type: functional, cell-based
Bos taurus [1] = organism: Bos taurus; test: Inhibition of calf thymus DNA topoisomerase I assessed as relaxation of supercoiled DNA pBR322 at 100 ug/ml after 30 mins by agarose gel electrophoresis relative to camptothecin
Method in brief: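 Relaxation of 200 ng pBR322 supercoiled plasmid by 2 units calf thymus topo I, incubated with or without compound (20 mM DMSO stocks) for 30 min at 37 °C. Buffer: 35 mM Tris–HCl pH 8.0, 72 mM KCl, 5 mM MgCl2, 5 mM DTT, 2 mM spermidine, 0.01% BSA. The reaction was stopped with SDS/glycerol dye, then run on 1% agarose in TAE at 15 V for 6 h and stained.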

SK-OV-3 = test: Cytotoxicity against human SKOV3 cells by sulforhodamine B assay; assay type: functional, cell-based
Bos taurus [2] = organism: Bos taurus; test: Inhibition of calf thymus DNA topoisomerase I assessed as relaxation of supercoiled DNA pBR322 at 10 to 100 ug/ml after 30 mins by agarose gel electrophoresis
Method in brief: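 Relaxation of supercoiled pBR322 plasmid DNA (200 ng) by 2 units calf thymus topo I, incubated with or without compound at 37 °C for 30 min. Buffer: 35 mM Tris–HCl pH 8.0, 72 mM KCl, 5 mM MgCl2, 5 mM DTT, 2 mM spermidine, 0.01% BSA. Stopped with SDS/dye/glycerol solution. Run on 1% agarose gel in TAE at 15 V for 6 h, then stained. Compound stocks were 20 mM in DMSO.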

| Structure (SMILES) | IC50 (HCT-15) | IC50 (SK-MEL-2) | IC50 (A549) | inhibition (Bos taurus [1]) | IC50 (SK-OV-3) | inhibition (Bos taurus [2]) |
| --- | --- | --- | --- | --- | --- | --- |
| CCOC(=O)CCNc1nc(-c2ccccc2)nc2ccccc12.Cl | > 100 µg/mL | > 100 µg/mL | > 100 µg/mL | inactive | > 100 µg/mL | – |
| c1ccc(-c2nc(NC3CCCCC3)c3ccccc3n2)cc1 | 2.76 µg/mL (≈ 9.1 µM) | 9.63 µg/mL (≈ 31.7 µM) | 7.23 µg/mL (≈ 23.8 µM) | Active | 9.82 µg/mL (≈ 32.4 µM) | – |
| CC[C@@]1(O)C(=O)OCc2c1cc1n(c2=O)Cc2cc3ccccc3nc2-1 [CAMPTOTHECIN] | 0.096 µg/mL (≈ 0.276 µM) | 6.88 µg/mL (≈ 19.7 µM) | 0.072 µg/mL (≈ 0.207 µM) | – | 1.54 µg/mL (≈ 4.42 µM) | Active |
| CC(C)Nc1nc(-c2ccccc2)nc2ccccc12 | 4.11 µg/mL (≈ 15.6 µM) | 16.5 µg/mL (≈ 62.5 µM) | 7.53 µg/mL (≈ 28.6 µM) | Active | 16.9 µg/mL (≈ 64.2 µM) | – |
| c1ccc(CNc2nc(-c3ccccc3)nc3ccccc23)cc1 | 13.9 µg/mL (≈ 44.7 µM) | 31.2 µg/mL (≈ 100 µM) | 15.1 µg/mL (≈ 48.6 µM) | – | 31.7 µg/mL (≈ 102 µM) | – |
| CN1CCN(c2nc(-c3ccccc3)nc3ccccc23)CC1 | 22.4 µg/mL (≈ 73.5 µM) | 37 µg/mL (≈ 122 µM) | 26.9 µg/mL (≈ 88.3 µM) | Active | 26.8 µg/mL (≈ 88.2 µM) | – |
| COc1cccc2c1C(=O)c1c(O)c3c(c(O)c1C2=O)C[C@@](O)(C(=O)CO)C[C@@H]3O[C@H]1C[C@H](N)[C@H](O)[C@H](C)O1 [DOXORUBICIN] | 0.05 µg/mL (≈ 0.092 µM) | 0.09 µg/mL (≈ 0.166 µM) | – | – | 0.08 µg/mL (≈ 0.147 µM) | – |
| CN1CCCN(c2nc(-c3ccccc3)nc3ccccc23)CC1 | 20.1 µg/mL (≈ 63.1 µM) | 36.5 µg/mL (≈ 115 µM) | 24.1 µg/mL (≈ 75.7 µM) | Active | 26.1 µg/mL (≈ 82 µM) | – |
| CNc1nc(-c2ccccc2)nc2ccccc12 | 21.2 µg/mL (≈ 90 µM) | 24.4 µg/mL (≈ 104 µM) | 29.3 µg/mL (≈ 125 µM) | inactive | 33.6 µg/mL (≈ 143 µM) | – |
| c1ccc(-c2nc(N3CCOCC3)c3ccccc3n2)cc1 | 51.8 µg/mL (≈ 178 µM) | 65.2 µg/mL (≈ 224 µM) | 52.8 µg/mL (≈ 181 µM) | Active | 57 µg/mL (≈ 196 µM) | – |
| Cl.c1ccc(CNc2nc(-c3ccccc3)nc3ccccc23)cc1 | 6.13 µg/mL | 15.8 µg/mL | 9.79 µg/mL | – | 9.5 µg/mL | – |
| COCCNc1nc(-c2ccccc2)nc2ccccc12 | 26.8 µg/mL (≈ 96.1 µM) | 27.6 µg/mL (≈ 98.9 µM) | 27.4 µg/mL (≈ 98.3 µM) | Active | 22.9 µg/mL (≈ 82 µM) | – |
| COC(=O)CNc1nc(-c2ccccc2)nc2ccccc12 | 37.5 µg/mL (≈ 128 µM) | 37.6 µg/mL (≈ 128 µM) | 36.3 µg/mL (≈ 124 µM) | Active | 35.5 µg/mL (≈ 121 µM) | – |
| CN(C)CCN(C)c1nc(-c2ccccc2)nc2ccccc12 | 26.5 µg/mL (≈ 86.4 µM) | 28.9 µg/mL (≈ 94.4 µM) | 28.1 µg/mL (≈ 91.8 µM) | Active | 25.5 µg/mL (≈ 83.3 µM) | – |
